Blank lines part the entries; values can stand above or below the compound they belong to. Activity calls are given as the source filed them. The calls are words filed in the database; no cut-off is given here.
Experiments:
Rattus norvegicus [1] = assay: Antiallergic activity against egg albumin-induced anaphylaxis in po dosed sensitized rat compound administered 15 mins prior to antigen challenge as single dose by passive cutaneous anaphylaxis test; format: functional
In short: (§1)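 Male Sprague–Dawley or Wistar rats (100–150 g) were passively sensitized by two intradermal dilutions of rat anti-egg-albumin serum, which was mainly IgE and raised with EA im (10 mg/kg) plus killed pertussis vaccine iv. After 48 h, drug or vehicle was given. Rats were then challenged iv with EA plus Evans Blue (25 mg/kg each). Spot diameter was read 20–30 min later; ≥5 rats/compound. % inhibition was calculated versus control mean diameter.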

Rattus norvegicus [2] = assay: Antiallergic activity against egg albumin-induced anaphylaxis in iv dosed sensitized rat compound administered 15 mins prior to antigen challenge as single dose by passive cutaneous anaphylaxis test; format: functional; in short: as §1
Rattus norvegicus [3] = assay: Antiallergic activity against egg albumin-induced anaphylaxis in sensitized rat at 30 mg/kg, po administered 15 mins prior to antigen challenge as single dose measured up to 4 hrs by passive cutaneous anaphylaxis test; format: functional, organism-based; parameters: dose 30 mg/kg; in short: as §1
Rattus norvegicus [4] = assay: Antiallergic activity against egg albumin-induced anaphylaxis in sensitized rat at 5 mg/kg, po administered 15 mins prior to antigen challenge as single dose measured up to 4 hrs by passive cutaneous anaphylaxis test; format: functional, organism-based; parameters: dose 5 mg/kg; in short: as §1
Rattus norvegicus [5] = assay: Antiallergic activity against egg albumin-induced anaphylaxis in sensitized rat at 10 mg/kg, po administered 15 mins prior to antigen challenge as single dose measured up to 4 hrs by passive cutaneous anaphylaxis test; format: functional, organism-based; parameters: dose 10 mg/kg; in short: as §1
Rattus norvegicus [6] = assay: Antiallergic activity against egg albumin-induced anaphylaxis in sensitized rat at 25 mg/kg, po administered 15 mins prior to antigen challenge as single dose measured up to 4 hrs by passive cutaneous anaphylaxis test; format: functional, organism-based; parameters: dose 25 mg/kg; in short: as §1
Mast cell [7] = assay: Inhibition of histamine release in Sprague-Dawley rat peritoneal mast cells at 20 uM after 10 mins by fluorimetry relative to control; format: functional
In short: (§2)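 Peritoneal lavage cells from male Sprague–Dawley rats (200–300 g) were sensitized for 2 h at 37 °C in rat anti-EA serum with heparin. Cells were resuspended in buffered HBSS and challenged with EA. Drug was added together with antigen. After 10 min incubation, histamine was measured fluorimetrically. % inhibition was calculated versus release without drug.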

Rattus norvegicus [8] = assay: Inhibition of egg albumin-induced allergic bronchospasm in sensitized, spontaneously breathing and anesthesized Harlan-Wistar rat assessed as drop in pulmonary arterial blood pressure at 0.39 mg/kg administered intraduodenally 15 min prior to antigen challenge (reference value: 32.2 +/- 4.7 %); format: functional; conditions: route intraduodenal
In short: (§3)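 Male Harlan-Wistar rats (225–275 g) were sensitized with EA im (1 mg/rat) plus pertussis vaccine ip. After 13–15 days they were urethane-anesthetized (1.5 g/kg ip). Drug was given intraduodenally in methocel or iv in saline, then EA 2 mg/rat iv. Pulmonary ventilation pressure and mean arterial pressure were recorded. Individual responses were compared with a separate vehicle-control group mean; 4–15 rats/group.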

Rattus norvegicus [9] = assay: Inhibition of egg albumin-induced allergic bronchospasm in sensitized, spontaneously breathing and anesthesized Harlan-Wistar rat assessed as inhibition of control allergic bronchospasm response at 0.78 mg/kg administered intraduodenally 15 min prior to antigen challenge; format: functional; conditions: route intraduodenal; in short: as §3
Rattus norvegicus [10] = assay: Inhibition of egg albumin-induced allergic bronchospasm in sensitized, spontaneously breathing and anesthesized Harlan-Wistar rat assessed as drop in mean arterial blood pressure at 0.78 mg/kg administered intraduodenally 15 min prior to antigen challenge (reference value: 46.3 +/- 3.5 %); format: functional; conditions: route intraduodenal; in short: as §3
Rattus norvegicus [11] = assay: Inhibition of egg albumin-induced allergic bronchospasm in sensitized, spontaneously breathing and anesthesized Harlan-Wistar rat assessed as inhibition of control allergic hypotension response at 0.78 mg/kg administered intraduodenally 15 min prior to antigen challenge; format: functional; conditions: route intraduodenal; in short: as §3
Rattus norvegicus [12] = assay: Inhibition of egg albumin-induced allergic bronchospasm in sensitized, spontaneously breathing and anesthesized Harlan-Wistar rat assessed as inhibition of control allergic hypotension response compound administered intraduodenally 15 min prior to antigen challenge; format: functional; conditions: in the assay text read “bronchospasm response” for “hypotension response”; in short: as §3
Rattus norvegicus [13] = assay: Inhibition of egg albumin-induced allergic bronchospasm in sensitized, spontaneously breathing and anesthesized Harlan-Wistar rat assessed as drop in pulmonary arterial blood pressure at 0.78 mg/kg administered intraduodenally 15 min prior to antigen challenge (reference value: 32.2 +/- 4.7 %); format: functional; conditions: route intraduodenal; in short: as §3
Rattus norvegicus [14] = assay: Inhibition of egg albumin-induced allergic bronchospasm in sensitized, spontaneously breathing and anesthesized Harlan-Wistar rat assessed as inhibition of control allergic hypotension response at 3.125 mg/kg administered intraduodenally 15 min prior to antigen challenge; format: functional; conditions: route intraduodenal; in short: as §3
Plasma = assay: Drug metabolism in Sprague-Dawley rat plasma assessed as sodium 2-carboxy-6-ethyl-4a,7a-dihydrothieno[2,3-d]pyrimidin-4-olate formation at 50 mg/kg, po; format: ADME, organism-based; parameters: dose 50 mg/kg, route oral; conditions: in vivo
In short: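 Mature Sprague–Dawley rats (150–200 g) were fasted overnight and given a single 50 mg/kg oral dose. Blood was taken at 0.5–6 h, two rats per time point. Plasma (1 mL) was acidified to pH 1–2 and extracted twice with CHCl₃. The dried residue was taken up in methanol and quantified by reverse-phase C-18 HPLC.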

Rattus norvegicus [15] = assay: Inhibition of egg albumin-induced allergic bronchospasm in sensitized, spontaneously breathing and anesthesized Harlan-Wistar rat assessed as drop in pulmonary arterial blood pressure at 3.125 mg/kg administered intraduodenally 15 min prior to antigen challenge (reference value: 32.2 +/- 4.7 %); format: functional; conditions: route intraduodenal; in short: as §3
Rattus norvegicus [16] = assay: Inhibition of egg albumin-induced allergic bronchospasm in sensitized, spontaneously breathing and anesthesized Harlan-Wistar rat assessed as drop in mean arterial blood pressure at 3.125 mg/kg administered intraduodenally 15 min prior to antigen challenge (reference value: 46.3 +/- 3.5 %); format: functional; conditions: route intraduodenal; in short: as §3
Rattus norvegicus [17] = assay: Inhibition of egg albumin-induced allergic bronchospasm in sensitized, spontaneously breathing and anesthesized Harlan-Wistar rat assessed as inhibition of control allergic bronchospasm response at 3.125 mg/kg administered intraduodenally 15 min prior to antigen challenge; format: functional; conditions: route intraduodenal; in short: as §3
Rattus norvegicus [18] = assay: Inhibition of egg albumin-induced allergic bronchospasm in sensitized, spontaneously breathing and anesthesized Harlan-Wistar rat assessed as inhibition of control allergic bronchospasm response compound administered intraduodenally 15 min prior to antigen challenge; format: functional; in short: as §3
Rattus norvegicus [19] = assay: Inhibition of egg albumin-induced allergic bronchospasm in sensitized, spontaneously breathing and anesthesized Harlan-Wistar rat assessed as drop in mean arterial blood pressure at 0.39 mg/kg administered intraduodenally 15 min prior to antigen challenge (reference value: 46.3 +/- 3.5 %); format: functional; conditions: route intraduodenal; in short: as §3
Mast cell [20] = assay: Inhibition of histamine release in Sprague-Dawley rat peritoneal mast cells at 1.25 uM after 10 mins by fluorimetry relative to control; format: functional; in short: as §2
Rattus norvegicus [21] = assay: Inhibition of egg albumin-induced allergic bronchospasm in sensitized, spontaneously breathing and anesthesized Harlan-Wistar rat assessed as inhibition of control allergic hypotension response at 0.39 mg/kg administered intraduodenally 15 min prior to antigen challenge; format: functional; conditions: route intraduodenal; in short: as §3
Rattus norvegicus [22] = assay: Inhibition of egg albumin-induced allergic bronchospasm in sensitized, spontaneously breathing and anesthesized Harlan-Wistar rat assessed as inhibition of control allergic bronchospasm response at 0.39 mg/kg administered intraduodenally 15 min prior to antigen challenge; format: functional; conditions: route intraduodenal; in short: as §3
Mast cell [23] = assay: Inhibition of histamine release in Sprague-Dawley rat peritoneal mast cells at 5 uM after 10 mins by fluorimetry relative to control; format: functional; in short: as §2
Rattus norvegicus [24] = assay: Antiallergic activity against egg albumin-induced anaphylaxis in sensitized rat at 50 mg/kg, po administered 15 mins prior to antigen challenge as single dose measured up to 4 hrs by passive cutaneous anaphylaxis test; format: functional, organism-based; parameters: dose 50 mg/kg; in short: as §1

SMILES: CCOC(=O)c1nc2scc(C)c2c(=O)[nH]1
ED50 (Rattus norvegicus [1]): 50 mg/kg

SMILES: CCOC(=O)C(=O)Nc1sccc1C(N)=O
ED50 (Rattus norvegicus [2]): 0.2 mg/kg
Activity (Rattus norvegicus [3]): Active
ED50 (Rattus norvegicus [1]): 4.5 mg/kg

SMILES: CCOC(=O)c1nc2sc(CC)c(C)c2c(=O)[nH]1
ED50 (Rattus norvegicus [1]): 11.3 mg/kg

SMILES: CCOC(=O)c1nc2sc(C(C)C)cc2c(=O)[nH]1
ED50 (Rattus norvegicus [1]): 17.9 mg/kg

SMILES: CCOC(=O)c1nc2sc(CC(C)C)c(C)c2c(=O)o1
Activity (Rattus norvegicus [4]): inactive

SMILES: CCCCCCc1cc2c(=O)oc(C(=O)OCC)nc2s1
Activity (Rattus norvegicus [5]): inactive

SMILES: Cc1c(CC(C)C)sc2nc(C(=O)[O-])nc([O-])c12.O.[K+].[K+]
ED50 (Rattus norvegicus [2]): 0.14 mg/kg
ED50 (Rattus norvegicus [1]): 2.7 mg/kg

SMILES: CC(C)c1cc2c([O-])nc(C(=O)[O-])nc2s1.O.[Na+].[Na+]
ED50 (Rattus norvegicus [2]): 1 mg/kg
ED50 (Rattus norvegicus [1]): > 10 mg/kg

SMILES: O.O=C([O-])c1nc([O-])c2c3c(sc2n1)CCCC3.[Na+].[Na+]
ED50 (Rattus norvegicus [1]): 50 mg/kg

SMILES: CCc1sc2nc(C(=O)O)nc(O)c2c1N
Activity (Rattus norvegicus [6]): inactive

SMILES: CCCCCCc1cc2c([O-])nc(C(=O)[O-])nc2s1.O.[Na+].[Na+]
ED50 (Rattus norvegicus [1]): 17.7 mg/kg

Drug metabolism (Plasma): metabolite_detected
SMILES: CCOC(=O)c1nc2sc(CC)cc2c(=O)[nH]1
inhibition at 20 µM (Mast cell [7]): 82%
inhibition in vivo at 0.39 mg/kg (Rattus norvegicus [8]): 48.8%
Activity (Rattus norvegicus [3]): Active
inhibition in vivo at 0.78 mg/kg (Rattus norvegicus [9]): 27.8%
inhibition in vivo at 0.78 mg/kg (Rattus norvegicus [10]): 51.8%
inhibition in vivo at 0.78 mg/kg (Rattus norvegicus [11]): 5.2%
ED50 (Rattus norvegicus [1]): 2.4 mg/kg
inhibition (Rattus norvegicus [12]): Dose-dependent effect
ED50 (Rattus norvegicus [12]; intraduodenal): 1 mg/kg
inhibition in vivo at 0.78 mg/kg (Rattus norvegicus [13]): 29.2%
inhibition in vivo at 3.125 mg/kg (Rattus norvegicus [14]): 18.9%
inhibition in vivo at 3.125 mg/kg (Rattus norvegicus [15]): 17.1%
inhibition in vivo at 3.125 mg/kg (Rattus norvegicus [16]): 42.4%
inhibition in vivo at 3.125 mg/kg (Rattus norvegicus [17]): 53.6%
inhibition (Rattus norvegicus [18]): Dose-dependent effect
ED50 (Rattus norvegicus [18]; intraduodenal): 1 mg/kg
inhibition in vivo at 0.39 mg/kg (Rattus norvegicus [19]): 48.7%
inhibition at 1.25 µM (Mast cell [20]): 19%
inhibition in vivo at 0.39 mg/kg (Rattus norvegicus [21]): 2.7%
inhibition in vivo at 0.39 mg/kg (Rattus norvegicus [22]): 4.3%
inhibition at 5 µM (Mast cell [23]): 55%

SMILES: CCCCCCc1sc2nc(C(=O)OCC)[nH]c(=O)c2c1C
ED50 (Rattus norvegicus [1]): 50 mg/kg

SMILES: CCCCCCc1cc2c(=O)[nH]c(C(=O)OCC)nc2s1
ED50 (Rattus norvegicus [1]): > 5 mg/kg

SMILES: Cc1csc2nc(C(=O)[O-])nc([O-])c12.O.[Na+].[Na+]
ED50 (Rattus norvegicus [1]): 50 mg/kg

SMILES: CCOC(=O)c1nc2sc(CC)cc2c(=O)o1
ED50 (Rattus norvegicus [1]): 34.4 mg/kg

SMILES: Cc1c(CC(C)C)sc2nc(C(=O)O)[nH]c(=O)c12
Activity (Rattus norvegicus [3]): Active

SMILES: CCOC(=O)c1nc2sc(N)c(C)c2c(=O)[nH]1
ED50 (Rattus norvegicus [1]): < 50 mg/kg

SMILES: CCOC(=O)c1nc2sc(C(C)=O)c(C)c2c(=O)[nH]1
ED50 (Rattus norvegicus [1]): 25 mg/kg

SMILES: CCOC(=O)c1nc2sc(CC)c(N)c2c(=O)[nH]1
ED50 (Rattus norvegicus [1]): 10 mg/kg

SMILES: CCOC(=O)c1nc2sc(CC)c(I)c2c(=O)[nH]1
ED50 (Rattus norvegicus [1]): 8.1 mg/kg

SMILES: CC(=O)c1sc2nc(C(=O)O)nc(O)c2c1C
Activity (Rattus norvegicus [24]): inactive

SMILES: CCOC(=O)c1nc2sc(CC)c(C)c2c(=O)o1
Activity (Rattus norvegicus [4]): inactive

SMILES: CCc1sc2nc(C(=O)[O-])nc([O-])c2c1C.O.[Na+].[Na+]
ED50 (Rattus norvegicus [1]): 10 mg/kg

SMILES: CCOC(=O)c1nc2sc(C(C)=O)c(C)c2c(=O)o1
Activity (Rattus norvegicus [4]): inactive

SMILES: CCCCCCc1sc2nc(C(=O)OCC)oc(=O)c2c1C
ED50 (Rattus norvegicus [1]): 8.2 mg/kg

SMILES: CCc1cc2c([O-])nc(C(=O)[O-])nc2s1.O.[Na+].[Na+]
inhibition at 20 µM (Mast cell [7]): 73%
ED50 (Rattus norvegicus [2]): 1.2 mg/kg
ED50 (Rattus norvegicus [1]): 13 mg/kg
inhibition at 1.25 µM (Mast cell [20]): 22%
inhibition at 5 µM (Mast cell [23]): 51%

SMILES: CCOC(=O)c1nc2sccc2c(=O)[nH]1
ED50 (Rattus norvegicus [1]): > 25 mg/kg

SMILES: CCOC(=O)c1nc2sc(CC(C)C)c(C)c2c(=O)[nH]1
ED50 (Rattus norvegicus [1]): 8.1 mg/kg

SMILES: CCOC(=O)c1nc2sc(C(C)C)cc2c(=O)o1
ED50 (Rattus norvegicus [1]): > 10 mg/kg

Source: ChEMBL document CHEMBL3244400, “Synthesis of 3,4-dihydro-4-oxothieno[2,3-d]pyrimidine-2-carboxylates, a new series of orally active antiallergy agents” (J Med Chem, 1979)
